Experimental data from ChEMBL document CHEMBL4020823, “Highly Selective, Potent, and Oral mTOR Inhibitor for Treatment of Cancer as Autophagy Inducer” (J Med Chem, 2018).
pIC50: −log10 of the molar value. Calls of active or inactive are those of the source. The calls are words filed in the database; no cut-off is given here.

Key:
Mus musculus = species: Mus musculus; experiment: Inhibition of full length recombinant mouse p85alpha/PI3K p110alpha E542K mutant at 1 uM relative to control
Outline: (§1)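 Eurofins KinaseProfiler panel with compound at a single 1 μM concentration. ATP at the Km of each kinase. Result is % inhibition, mean of two independent experiments.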

[1] = molecular target: PI3K p110 alpha/p85 alpha (Mus musculus) (UniProt P26450+P42337); experiment: Inhibition of full length recombinant mouse PI3K p110alpha/p85alpha at 1 uM relative to control; assay type: protein-complex assay; outline: as §1
MDA-MB-231 [2] = experiment: Cell cycle arrest in human MDA-MB-231 cells assessed as accumulation at G0/G1 phase at 0.25 to 0.5 uM after 24 hrs by propidium iodide-staining based flow cytometric analysis; assay type: functional
Outline: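 Cells were seeded at 5 × 10^5 cells/mL. At 24 h after plating they were treated with increasing concentrations for 24 h, washed in PBS, and fixed in ice-cold 70% ethanol for at least 24 h. They were stained with propidium iodide plus RNase A for 30 min at 37 °C and analysed by flow cytometry for phase distribution.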

OVCAR-5 = experiment: Growth inhibition of human OVCAR5 cells after 72 hrs by CCK8 assay; assay type: functional, cell-based; conditions: OVCAR-5, 72 h
Outline: (§2)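 Cells were seeded at 2000–3000 per well and grown 24 h in serum-containing medium. They were then exposed to serially diluted compound for 72 h at 37 °C, 5% CO2. CCK8 reagent was added for 1–4 h and absorbance read at 450 nm. Inhibition = (AC − AS)/(AC − Ab) × 100%. IC50 is the average of at least three independent determinations.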

T47D [3] = experiment: Antitumor activity against human T47D cells xenografted in BALB/c nude mouse assessed as tumor weight at 60 mg/kg, po administered via gavage after 3 weeks (reference value: 1.23 g); assay type: functional
[4] = molecular target: PI3K p110 beta/p85 alpha (Homo sapiens) (UniProt P27986+P42338); experiment: Inhibition of full length recombinant human PI3K p110beta/p85alpha at 1 uM relative to control; assay type: protein-complex assay; outline: as §1
Sequence of PI3K p110 beta/p85 alpha (Homo sapiens) (P27986 2-724 limits assumed): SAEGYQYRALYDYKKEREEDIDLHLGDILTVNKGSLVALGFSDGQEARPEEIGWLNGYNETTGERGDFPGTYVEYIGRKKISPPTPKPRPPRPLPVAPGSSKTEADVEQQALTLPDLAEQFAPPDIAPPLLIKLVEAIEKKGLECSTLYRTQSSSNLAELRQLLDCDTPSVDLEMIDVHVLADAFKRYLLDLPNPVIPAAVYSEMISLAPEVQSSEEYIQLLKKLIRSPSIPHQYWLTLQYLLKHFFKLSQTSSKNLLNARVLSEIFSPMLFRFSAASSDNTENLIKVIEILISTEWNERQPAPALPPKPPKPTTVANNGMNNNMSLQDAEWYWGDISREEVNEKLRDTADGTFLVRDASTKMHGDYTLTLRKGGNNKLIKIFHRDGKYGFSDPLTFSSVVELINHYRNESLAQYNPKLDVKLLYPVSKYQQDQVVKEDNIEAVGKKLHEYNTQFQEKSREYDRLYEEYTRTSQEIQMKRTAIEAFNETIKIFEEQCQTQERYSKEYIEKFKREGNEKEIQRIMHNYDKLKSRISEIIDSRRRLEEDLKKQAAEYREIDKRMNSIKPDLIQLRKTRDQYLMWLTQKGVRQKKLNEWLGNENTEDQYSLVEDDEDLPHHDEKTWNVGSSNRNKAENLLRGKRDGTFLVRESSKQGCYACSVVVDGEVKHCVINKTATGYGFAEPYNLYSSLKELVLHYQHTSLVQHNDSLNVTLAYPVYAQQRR
Sequence of PI3K p110 beta/p85 alpha (Homo sapiens) (P42338 whole entry partner, the tested form may be a part): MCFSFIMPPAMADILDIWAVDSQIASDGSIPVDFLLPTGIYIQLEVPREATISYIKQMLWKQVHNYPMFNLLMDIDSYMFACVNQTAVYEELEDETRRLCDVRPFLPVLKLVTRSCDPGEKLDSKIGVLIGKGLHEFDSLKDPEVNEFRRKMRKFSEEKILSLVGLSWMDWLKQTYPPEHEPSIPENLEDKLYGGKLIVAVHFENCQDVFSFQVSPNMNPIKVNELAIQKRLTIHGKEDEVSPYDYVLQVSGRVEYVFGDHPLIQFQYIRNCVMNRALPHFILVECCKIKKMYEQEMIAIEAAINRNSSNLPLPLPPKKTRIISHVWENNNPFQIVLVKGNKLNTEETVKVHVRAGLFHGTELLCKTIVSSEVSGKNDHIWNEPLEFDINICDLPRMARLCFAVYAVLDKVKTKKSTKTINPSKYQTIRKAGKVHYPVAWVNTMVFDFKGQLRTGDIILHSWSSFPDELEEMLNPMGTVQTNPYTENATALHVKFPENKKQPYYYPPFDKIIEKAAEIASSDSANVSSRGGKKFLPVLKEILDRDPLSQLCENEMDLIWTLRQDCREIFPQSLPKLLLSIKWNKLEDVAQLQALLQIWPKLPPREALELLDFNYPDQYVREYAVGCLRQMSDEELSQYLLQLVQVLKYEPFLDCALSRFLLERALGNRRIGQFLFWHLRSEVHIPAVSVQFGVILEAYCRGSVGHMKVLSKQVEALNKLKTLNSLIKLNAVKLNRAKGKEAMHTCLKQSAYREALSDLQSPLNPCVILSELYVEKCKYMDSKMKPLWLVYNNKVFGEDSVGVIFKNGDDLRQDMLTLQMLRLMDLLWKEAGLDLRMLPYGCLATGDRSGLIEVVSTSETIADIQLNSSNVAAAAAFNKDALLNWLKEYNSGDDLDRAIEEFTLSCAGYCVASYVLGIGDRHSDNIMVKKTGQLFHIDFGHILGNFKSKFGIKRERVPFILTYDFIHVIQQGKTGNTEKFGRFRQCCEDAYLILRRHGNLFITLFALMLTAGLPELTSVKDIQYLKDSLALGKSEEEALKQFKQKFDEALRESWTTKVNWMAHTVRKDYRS

[5] = molecular target: Phosphatidylinositol 4-phosphate 3-kinase C2 domain-containing subunit alpha (Homo sapiens) (UniProt O00443); experiment: Inhibition of human PI3KC2alpha at 1 uM relative to control; outline: as §1
Sequence of Phosphatidylinositol 4-phosphate 3-kinase C2 domain-containing subunit alpha (Homo sapiens) (O00443 whole entry, the tested form may be a part): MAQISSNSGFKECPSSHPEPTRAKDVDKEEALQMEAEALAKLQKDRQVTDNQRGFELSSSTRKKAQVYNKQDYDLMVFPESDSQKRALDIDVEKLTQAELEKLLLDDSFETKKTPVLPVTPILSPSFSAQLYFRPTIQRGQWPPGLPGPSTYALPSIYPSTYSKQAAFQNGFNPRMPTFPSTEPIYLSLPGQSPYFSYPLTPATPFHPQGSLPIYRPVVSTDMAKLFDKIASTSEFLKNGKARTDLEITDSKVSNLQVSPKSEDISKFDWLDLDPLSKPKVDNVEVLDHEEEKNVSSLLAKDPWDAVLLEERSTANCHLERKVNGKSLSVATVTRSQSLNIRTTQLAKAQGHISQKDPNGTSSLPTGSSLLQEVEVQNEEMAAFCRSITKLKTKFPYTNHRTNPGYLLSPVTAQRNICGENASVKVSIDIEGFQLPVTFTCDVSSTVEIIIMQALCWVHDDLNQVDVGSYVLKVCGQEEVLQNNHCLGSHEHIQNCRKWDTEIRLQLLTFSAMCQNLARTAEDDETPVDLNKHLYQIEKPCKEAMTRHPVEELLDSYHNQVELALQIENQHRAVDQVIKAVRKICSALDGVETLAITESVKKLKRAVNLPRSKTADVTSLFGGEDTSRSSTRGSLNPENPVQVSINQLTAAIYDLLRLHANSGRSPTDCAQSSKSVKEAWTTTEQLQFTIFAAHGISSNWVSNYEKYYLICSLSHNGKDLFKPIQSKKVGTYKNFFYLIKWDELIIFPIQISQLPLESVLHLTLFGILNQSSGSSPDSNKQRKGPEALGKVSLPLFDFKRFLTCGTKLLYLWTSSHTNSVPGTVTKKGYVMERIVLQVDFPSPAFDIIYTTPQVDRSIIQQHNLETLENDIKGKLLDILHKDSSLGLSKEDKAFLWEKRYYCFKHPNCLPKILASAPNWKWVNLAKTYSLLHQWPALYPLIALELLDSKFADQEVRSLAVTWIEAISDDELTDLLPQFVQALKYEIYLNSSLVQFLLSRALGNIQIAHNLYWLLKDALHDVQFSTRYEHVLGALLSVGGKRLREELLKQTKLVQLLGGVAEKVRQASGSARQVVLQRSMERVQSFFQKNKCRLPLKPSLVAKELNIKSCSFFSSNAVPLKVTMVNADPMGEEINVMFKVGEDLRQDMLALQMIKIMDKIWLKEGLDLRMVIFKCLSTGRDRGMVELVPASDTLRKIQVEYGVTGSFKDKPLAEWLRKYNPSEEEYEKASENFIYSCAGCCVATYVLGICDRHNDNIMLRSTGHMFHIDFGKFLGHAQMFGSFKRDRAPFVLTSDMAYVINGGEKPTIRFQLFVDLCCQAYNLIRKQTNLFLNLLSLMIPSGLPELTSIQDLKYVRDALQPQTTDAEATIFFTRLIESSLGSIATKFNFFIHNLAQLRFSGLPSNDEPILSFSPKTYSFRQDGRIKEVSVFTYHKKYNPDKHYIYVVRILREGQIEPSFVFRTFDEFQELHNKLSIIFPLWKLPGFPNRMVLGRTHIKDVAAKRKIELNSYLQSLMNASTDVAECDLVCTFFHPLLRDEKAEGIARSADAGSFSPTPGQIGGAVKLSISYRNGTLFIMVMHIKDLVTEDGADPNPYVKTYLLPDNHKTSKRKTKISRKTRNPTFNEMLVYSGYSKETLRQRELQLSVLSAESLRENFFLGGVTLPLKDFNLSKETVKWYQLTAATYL

T47D [6] = experiment: Antitumor activity against human T47D cells xenografted in BALB/c nude mouse assessed as decrease in tumor growth at 60 mg/kg, po administered via gavage after 3 weeks relative to control; assay type: functional; conditions: 504 h, read-out: TGI
HeLa [7] = experiment: Inhibition of mTORC1 in human HeLa cells assessed as reduction in 4E-BP1 phosphorylation at Ser65 residues at 0.5 to 1 uM by Western blot analysis; assay type: cell-based
Outline: (§3)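 Cells treated with the indicated concentrations, then whole-cell lysates immunoblotted. mTORC1 activity read as S6 and 4E-BP1 phosphorylation; mTORC2 activity read as AKT Ser473 phosphorylation. Blocking in 5% skim milk, primary antibodies at 4 °C overnight, peroxidase-conjugated secondary, ECL detection.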

HeLa [8] = experiment: Induction of autophagy in human HeLa cells assessed as increase in LC3-2 level at 1 to 2 uM after 48 hrs by Western blot analysis; assay type: functional, cell-based
Outline: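 Cells were treated for 48 h (2 days) with varying concentrations. Whole-cell lysates were immunoblotted for LC3B-II with β-actin as the internal control. Membranes were blocked in 5% skim milk, incubated with primary antibody overnight at 4 °C, then with peroxidase-conjugated secondary, and developed by ECL.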

[9] = MRT (0 to infinity) in Sprague-Dawley rat at 20 mg/kg, po administered as single dose by HPLC analysis; assay type: ADME, organism-based; conditions: in vivo
Outline: (§4)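 Rats fasted overnight, then given a single 20 mg/kg dose either iv or po. Blood collected and centrifuged immediately to obtain plasma. Plasma drug levels measured by HPLC, and pharmacokinetic parameters derived from both routes.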

[10] = Clearance in Sprague-Dawley rat at 20 mg/kg, po administered as single dose by HPLC analysis; assay type: ADME, organism-based; conditions: in vivo
Outline: (§5)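 Rats fasted overnight, then given one 20 mg/kg dose either iv or po. Blood was collected and centrifuged at once to obtain plasma. Plasma drug levels were measured by HPLC, and PK parameters were derived from the concentration-time data.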

HeLa [11] = experiment: Inhibition of mTORC1 in human HeLa cells assessed as reduction in 4E-BP1 phosphorylation at Thr37/46 residues at 0.5 to 1 uM by Western blot analysis; assay type: cell-based; outline: as §3
Homo sapiens [12] = species: Homo sapiens; experiment: Inhibition of mTORC1 in human T47D cells assessed as reduction in 4E-BP1 phosphorylation at Thr37/46 residues at 0.25 to 0.5 uM by Western blot analysis; assay type: cell-based; outline: as §3
[13] = molecular target: DNA-dependent protein kinase catalytic subunit (Homo sapiens, UniProt P78527); experiment: Inhibition of full length recombinant human DNA-PK
SiHa [14] = experiment: Induction of autophagy in human SiHa cells assessed as increase in LC3-2 puncta level after 48 hrs by immunofluorescence staining based microscopic analysis; assay type: functional, cell-based
Outline: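 Cells seeded on glass coverslips in complete 1640 or DMEM and incubated with inhibitors at different concentrations for 48 h. Fixed in 4% paraformaldehyde, permeabilized with 0.15% Triton X-100, blocked in 4% BSA/PBS for 1 h at room temperature. Anti-LC3B (1:200) overnight, then FITC-conjugated secondary, DAPI nuclear stain. LC3B-II puncta viewed by fluorescence microscopy.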

HeLa [15] = experiment: Inhibition of mTORC2 in human HeLa cells assessed as reduction in AKT phosphorylation at Ser473 residues at 0.5 to 1 uM by Western blot analysis; assay type: cell-based; outline: as §3
SiHa [16] = experiment: Induction of autophagy in human SiHa cells assessed as increase in LC3-2 level at 0.5 to 1 uM after 48 hrs by Western blot analysis; assay type: functional, cell-based
Outline: (§6)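 Cells treated with test agents at several concentrations for 2 days (48 h). LC3B-II detected by Western blot on lysates, with β-actin as internal control. Membranes blocked in 5% skim milk, primary antibodies at 4 °C overnight, peroxidase-conjugated anti-mouse or anti-rabbit IgG secondary, ECL detection.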

[17] = molecular target: PI3K p110 beta/p85 beta (Mus musculus) (UniProt Q8BTI9+O08908); experiment: Inhibition of full length recombinant mouse PI3K p110beta/p85beta at 1 uM relative to control; assay type: protein-complex assay; outline: as §1
[18] = Tmax in Sprague-Dawley rat at 20 mg/kg, po administered as single dose by HPLC analysis; assay type: ADME, organism-based; conditions: in vivo; outline: as §4
MDA-MB-231 [19] = experiment: Induction of autophagy in human MDA-MB-231 cells assessed as increase in LC3-2 level at 0.25 to 0.5 uM after 48 hrs by Western blot analysis; assay type: functional, cell-based; outline: as §6
Homo sapiens [20] = species: Homo sapiens; experiment: Inhibition of mTORC1 in human MDA-MB-231 cells assessed as reduction in 4E-BP1 phosphorylation at Ser65 residues at 0.25 to 0.5 uM by Western blot analysis; assay type: cell-based; outline: as §3
[21] = Volume of distribution at steady state in Sprague-Dawley rat at 20 mg/kg, iv administered as single dose by HPLC analysis; assay type: ADME, organism-based; conditions: in vivo, read-out: Vdss; outline: as §4
[22] = Half life in Sprague-Dawley rat at 20 mg/kg, iv administered as single dose by HPLC analysis; assay type: ADME, organism-based; conditions: in vivo; outline: as §5
NCI-H460 = experiment: Growth inhibition of human H460 cells after 72 hrs by CCK8 assay; assay type: functional, cell-based; conditions: NCI-H460, 72 h; outline: as §2

N#CCN1CCC(n2c(=O)cnc3cnc4ccc(-c5ccc(N)nc5)cc4c32)CC1
inhibition (Mus musculus): 10% | inhibition [1]: 17% | Activity (MDA-MB-231 [2]): Active | pIC50 (OVCAR-5): 5.55 | Activity (T47D [3]): 0.194 g | inhibition [4]: 7% | inhibition [5]: 4% | inhibition in vivo at 60 mg/kg (T47D [6]): 83.7% | inhibition (HeLa [7]): Active | Activity (HeLa [8]): Active | MRT inf [9]: 16.3 h | CL/F [10]: 58.5 mL/min/kg | inhibition (HeLa [11]): Active | inhibition (Homo sapiens [12]): Active | pIC50 [13]: 7.59 | Activity (SiHa [14]): Dose-dependent effect | inhibition (HeLa [15]): Active | Activity (SiHa [16]): Active | inhibition [17]: 8% | Tmax [18]: 3 h | Activity (MDA-MB-231 [19]): Active | inhibition (Homo sapiens [20]): Active | Vd [21]: 16.7 L/kg | half-life [22]: 7.57 h | pIC50 (NCI-H460): 5.75
